According to ChEMBL document CHEMBL5661977, “BI 6727, a Polo-like kinase inhibitor with improved pharmacokinetic profile and broad antitumor activity” (Clin Cancer Res, 2009):
Active and inactive are the calls of the source. No cut-off for these calls is given here.

Assays:
HCT-116 [1] = test: Antitumor activity against human HCT-116 cells xenografted in BomTac:NMRI-Foxn1nu mouse assessed as tumor regression at 20 mg/kg, iv administered twice a week on consecutive days; assay type: functional, organism-based
In short: (§1)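 Female nude mice bore s.c. HCT 116 (2×10^6 cells), NCI-H460 (1×10^6 cells) or serially transplanted CXB1 tumor pieces. At ~50–100 mm³, mice were randomized into groups of 10 and dosed i.v. (0.1 N HCl/saline) or by gavage (0.5% hydroxyethyl-cellulose) at 10 mL/kg. Calipers read thrice weekly, volume = length×width²×π/6. T/C from median volumes on the last day.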

NCI-H460 [2] = test: Antimitotic activity against human NCI-H460 cells assessed as histone H3 phosphoserine 10 level at 100 nmol/L incubated for 24 hrs by immunofluorescence analysis; assay type: functional, cell-based
In short: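 NCI-H460 cells on chamber slides were treated next day for 24 h with inhibitor or 0.1% DMSO vehicle. They were fixed and permeabilized with 4% formaldehyde/Triton X-100 for 5 min at RT, then stained with anti-tubulin and anti-phospho-Ser10 histone H3 (1:500 in PBS/2% BSA) plus DAPI 0.05 µg/mL. Imaged by fluorescence microscopy.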

[3] = Tmax in Wistar rat at 30 mg/kg, po by HPLC-MS/MS analysis; assay type: ADME, organism-based; settings: in vivo
In short: (§2)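 Single oral gavage of BI 6727 suspended in 0.5% hydroxyethyl-cellulose (10 mL/kg) to female nude mice or male Wistar rats. EDTA plasma levels measured over time by HPLC-MS/MS with internal standard. AUC0-24 by trapezoidal rule. Parameters from noncompartmental analysis.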

[4] = AUC (0-24hrs) in Wistar rat at 30 mg/kg, po by HPLC-MS/MS analysis; assay type: ADME, organism-based; settings: in vivo
In short: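 Single oral dose to female nude mice or male Wistar rats. EDTA plasma was collected over 24 h and quantified by LC-MS/MS after extraction with internal standard. AUC0-24 was calculated from the concentration-time profile by the trapezoidal rule using noncompartmental analysis.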

NCI-H460 [5] = test: Antitumor activity against human NCI-H460 cells xenografted in BomTac:NMRI-Foxn1nu mouse assessed as T/C at 70 mg/kg, po administered once a week upto 6 weeks relative to control; assay type: functional; in short: as §1
[6] = Volume of distribution at steady state in Wistar rat at 10 mg/kg, iv by HPLC-MS/MS analysis; assay type: ADME, organism-based; settings: in vivo, read-out: Vdss
In short: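 Male Wistar Crl:WI (Han) rats, n = 4, given a single 5-min i.v. infusion. BI 6727 measured in EDTA plasma at various times after the infusion started, by HPLC-MS/MS with internal standard. Parameters came from noncompartmental analysis. Terminal half-life was taken from the last two time points after i.v. dosing.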

HCT-116 [7] = test: Antitumor activity against human HCT-116 cells xenografted in BomTac:NMRI-Foxn1nu mouse assessed as T/C at 7 mg/kg, po administered daily upto 6 weeks relative to control; assay type: functional; in short: as §1
[8] = Drug uptake in human HCT-116 cells xenografted in BomTac:NMRI-Foxn1nu mouse plasma at 35 mg/kg, iv measured after 168 hrs by HPLC-MS/MS analysis; assay type: ADME, organism-based
In short: (§3)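 Female nude mice bearing s.c. HCT 116 xenografts (2 × 10⁶ cells), n = 3 per time point, given a single i.v. dose. Tumor, organs and EDTA plasma collected at 1, 8, 24, 48, 96 and 168 h. Tissue extracts and plasma analysed by HPLC-MS/MS. Tissue nmol/mg converted to nmol/L assuming density 1.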

[9] = Oral bioavailability in Wistar rat at 30 mg/kg by HPLC-MS/MS analysis; assay type: ADME, organism-based; settings: in vivo; in short: as §2
[10] = AUC (0 to 24 hrs) in human HCT-116 cells xenografted in BomTac:NMRI-Foxn1nu mouse at 20 mg/kg, iv administered once a week upto 6 weeks by HPLC-MS/MS analysis; assay type: ADME, organism-based; settings: in vivo, 1008 h
[11] = Oral bioavailability in BomTac:NMRI-Foxn1nu mouse at 50 mg/kg by HPLC-MS/MS analysis; assay type: ADME, organism-based; settings: in vivo; in short: as §2
HCT-116 [12] = test: Antitumor activity against human HCT-116 cells xenografted in BomTac:NMRI-Foxn1nu mouse assessed as tumor growth delay at 25 mg/kg, iv administered twice a week on consecutive days; assay type: functional, organism-based; in short: as §1
[13] = Half life in BomTac:NMRI-Foxn1nu mouse at 35 mg/kg, iv by HPLC-MS/MS analysis; assay type: ADME, organism-based; settings: in vivo
In short: (§4)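 Female nude mice, n = 3, single i.v. dose (vehicle 0.1 N HCl diluted with 0.9% NaCl, 10 mL/kg). BI 6727 measured in EDTA plasma at several times by HPLC-MS/MS with internal standard. Parameters came from noncompartmental analysis. Terminal half-life was taken from the last two time points after i.v. dosing.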

[14] = AUC (0 to 24 hrs) in human NCI-H460 cells xenografted in BomTac:NMRI-Foxn1nu mouse at 10 mg/kg, po administered daily upto 6 weeks by HPLC-MS/MS analysis; assay type: ADME, organism-based; settings: in vivo, 1008 h
[15] = AUC (0 to 24 hrs) in human HCT-116 cells xenografted in BomTac:NMRI-Foxn1nu mouse at 15 mg/kg, iv administered twice a week upto 6 weeks by HPLC-MS/MS analysis; assay type: ADME, organism-based; settings: in vivo, 1008 h
[16] = AUC (0 to 24 hrs) in human HCT-116 cells xenografted in BomTac:NMRI-Foxn1nu mouse at 25 mg/kg, iv administered twice a week upto 6 weeks by HPLC-MS/MS analysis; assay type: ADME, organism-based; settings: in vivo, 1008 h
HCT-116 [17] = test: Antitumor activity against human HCT-116 cells xenografted in BomTac:NMRI-Foxn1nu mouse assessed as tumor regression at 25 mg/kg, iv administered twice a week on consecutive days; assay type: functional, organism-based; in short: as §1
[18] = Clearance in BomTac:NMRI-Foxn1nu mouse at 35 mg/kg, iv by HPLC-MS/MS analysis; assay type: ADME, organism-based; settings: in vivo; in short: as §4
HCT-116 [19] = test: Antitumor activity against human HCT-116 cells xenografted in BomTac:NMRI-Foxn1nu mouse assessed as mitotic index in large intestine at 40 mg/kg, iv; assay type: functional, organism-based
In short: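 Female nude mice bore s.c. HCT 116 tumors (~200 mm³) and received a single i.v. 40 mg/kg dose or vehicle (n=3 per group per time). Tumor, small intestine and large intestine were taken at 6, 24 and 48 h. Frozen sections were stained for pSer10 histone H3 (immunoperoxidase) or by TUNEL. Positive area was calculated as % of tumor cell area; Student's t test.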

[20] = Drug uptake in human HCT-116 cells xenografted in BomTac:NMRI-Foxn1nu mouse at 35 mg/kg, iv measured after 8 hrs by HPLC-MS/MS analysis; assay type: ADME, organism-based, Neoplasm; settings: tumour (HCT-116 xenograft); in short: as §3
[21] = Oral bioavailability in dog by HPLC-MS/MS analysis; assay type: ADME, organism-based, Canis lupus familiaris; settings: in vivo
HCT-116 [22] = test: Antitumor activity against human HCT-116 cells xenografted in BomTac:NMRI-Foxn1nu mouse assessed as tumor growth delay at 15 mg/kg, iv administered twice a week on consecutive days; assay type: functional, organism-based; settings: time 7.0 day; in short: as §1
[23] = AUC (0 to 24 hrs) in human HCT-116 cells xenografted in BomTac:NMRI-Foxn1nu mouse at 30 mg/kg, iv administered once a week upto 6 weeks by HPLC-MS/MS analysis; assay type: ADME, organism-based; settings: in vivo, 1008 h

## CC[C@@H]1C(=O)N(C)c2cnc(Nc3ccc(C(=O)N[C@H]4CC[C@H](N5CCN(CC6CC6)CC5)CC4)cc3OC)nc2N1C(C)C [VOLASERTIB]
HCT-116 [1]
  Activity: Active
NCI-H460 [2]
  Activity: Active
[3]
  Tmax: 6.7 h
[4]
  AUC(0-t): 34 µM·h
NCI-H460 [5]
  T/C: 20%
[6]
  Vd: 22 L/kg
HCT-116 [7]
  T/C: 3%
[8]
  concentration at 168 h: 0.008 µM
[9]
  bioavailability: 55%
[10]
  AUC: 40 µM·h
[11]
  bioavailability: 41%
HCT-116 [12]
  Activity: Active
[13]
  half-life: 46 h
[14]
  AUC: 61 µM·h
[15]
  AUC: 37 µM·h
[16]
  AUC: 75 µM·h
HCT-116 [17]
  Activity: Active
[18]
  clearance: 10 mL/min/kg
HCT-116 [19]
  Activity: inactive
[20]
  concentration at 8 h: 32 µM
[21]
  bioavailability: 53%
HCT-116 [22]
  Activity: Active
[23]
  AUC: 52 µM·h
